Assay results pooled from the literature.
Compare with care: the assays were run in different laboratories.
HDAC5: Histone deacetylase 5 (HDAC5, Homo sapiens, UniProt Q9UQL6)
DRD3: D(3) dopamine receptor (DRD3, Homo sapiens, UniProt P35462)
SLC6A3: Sodium-dependent dopamine transporter (SLC6A3, Homo sapiens, UniProt Q01959)

COc1c(Cl)cccc1Nc1c(-c2ccncc2OC[C@@H]2COCCO2)[nH]c2c1C(=O)NCC2 — IC50 (Discoidin domain-containing receptor 2 (DDR2, Homo sapiens, UniProt Q16832); ligand displacement, TR-FRET): 0.053 µM
COc1ccc(N(Cc2nc(-c3ccc(F)cc3)cs2)C(=O)CCCCCC(=O)NO)cc1 — IC50 (HDAC5; enzyme activity, inhibitor): > 10 µM
Cc1[nH]c(C)c(S(=O)(=O)Nc2ccc(C(F)(F)F)c3ncccc23)c1C(=O)N1CCC(F)(F)C1 — IC50 (DRD3; G protein activation, antagonist, BRET): 15 µM
CCCN(CCC)S(=O)(=O)c1ccc(C(=O)O)cc1 — IC50 (Taste receptor type 2 member 16 (TAS2R16, Homo sapiens, UniProt Q9NYV7); inositol phosphate, antagonist, TR-FRET): 770 µM
Cc1[nH]c(C)c(S(=O)(=O)Nc2cc(Cl)cc(Cl)c2Cl)c1C(=O)N1CCC(F)(F)C1 — IC50 (DRD3; β-arrestin recruitment, antagonist): 12 µM
NS(=O)(=O)c1ccc(Nc2nc(-c3cc4cc(Br)ccc4oc3=O)cs2)c(Br)c1 — IC50 (Carbonic anhydrase 12 (CA12, Homo sapiens, UniProt O43570); enzyme activity, inhibitor, absorbance): 6.18 µM
CCc1ccc(NS(=O)(=O)c2c(C)[nH]c(C)c2C(=O)N2CCC(F)(F)C2)cc1Cl — IC50 (DRD3; G protein activation, antagonist, BRET): 1.6 µM
N#CC[C@@]12C[C@@H]1[C@@H](n1cnc3c(NCCCCCCc4ccccc4)nc(I)nc31)[C@H](O)[C@@H]2O — IC50 (SLC6A3; transporter uptake, inhibitor, radiometric): 1.7 µM
COc1ccc(N(Cc2csc(-c3ccc(Br)cc3)n2)C(=O)CCCCCC(=O)NO)cc1 — IC50 (HDAC5; enzyme activity, inhibitor): > 10 µM
N=C(N)c1ccc(OCCCCCOc2ccc(C(=N)N)cc2)cc1 — IC50 (Coagulation factor XI (F11, Homo sapiens, UniProt P03951); enzyme activity, inhibitor, absorbance): > 100 µM
O=C(NO)c1ccc(Cn2cnc3c(Nc4ccc(Cl)cc4)ncnc32)cc1 — IC50 (HDAC5; enzyme activity, inhibitor): 0.473 µM
O=C(Nc1ccc2[nH]c(=O)oc2c1)C(=O)N1CCC(Cc2ccc(F)cc2)CC1 — IC50 (Glutamate NMDA receptor; GRIN1/GRIN2B (GRIN1/GRIN2B, Homo sapiens, UniProt Q05586+Q13224); ion current, two-electrode voltage clamp; oocytes): 0.029 µM
CSc1ccc(NS(=O)(=O)c2c(C)[nH]c(C)c2C(=O)N2CCC(F)(F)C2)cc1Cl — IC50 (DRD3; G protein activation, antagonist, BRET): 6 µM
CN(C)C(=O)c1cc2cnc(Nc3ccc(-c4ccc5c(=O)cc(N6CCOCC6)oc5c4)cc3)nc2n1C1CCCC1 — IC50 (DNA-dependent protein kinase catalytic subunit (PRKDC, Homo sapiens, UniProt P78527); enzyme activity, inhibitor): 0.192 µM
Cc1[nH]c(C)c(S(=O)(=O)Nc2ccc(Cl)c(C(F)(F)F)c2)c1C(=O)N1CCC(F)(F)C1 — IC50 (DRD3; G protein activation, antagonist, BRET): 15 µM
CNc1nc(C#Cc2ccc(Cl)s2)nc2c1ncn2[C@H]1[C@H](O)[C@H](O)[C@]2(CC#N)C[C@H]12 — IC50 (SLC6A3; transporter uptake, inhibitor, radiometric): 0.36 µM
